The values below come from ChEMBL document CHEMBL4257443, “The discovery of a potent Nav1.3 inhibitor with good oral pharmacokinetics” (Medchemcomm, 2017).

SMILES strings stand for the structures. Values after ≈ are worked out from the molar mass of the structure shown. Active and inactive are the calls of the source. The rule behind the calls is not given here. A value given as a limit tells only on which side of the number the result lay.

The subject of data set [1] is Cynomolgus monkey. Briefly: Toxicity in cynomolgus monkey assessed as change in left ventricular pressure parameters at 30 mg/kg. Particulars: in vivo. The class given is organism-based, Macaca fascicularis.
Data set [2] has as its system Rattus norvegicus. Briefly: Antipain activity in tibial nerve transection surgery model of rat assessed as reduction of noxious pinch evoked activity at 3 to 10 mg/kg administered as iv bolus dose measured every 15 mins for 30 mins. The class given is functional, organism-based. An outline of the steps: (§1)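 Rats had tibial nerve transection 2–3 weeks before recording. Under isoflurane anaesthesia (5% in O2) in a stereotaxic frame, body temperature was held at 37 °C and L4-5 spinal segments were exposed by laminectomy. After stable baseline responses, compound was given as an IV bolus, with effects assessed every 15 min for up to 30 min per dose. Treatment was randomised and blinded, and dry blood spots were taken for plasma exposure.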

Data set [3] concerns Cynomolgus monkey. Put plainly: Toxicity in cynomolgus monkey assessed as effect on ECG parameters at 30 mg/kg. The conditions noted are these: in vivo. Format: organism-based, Macaca fascicularis.
Data set [4] deals with Cynomolgus monkey. Put plainly: Toxicity in cynomolgus monkey assessed as change in systolic blood pressure at 30 mg/kg. Format: organism-based, Macaca fascicularis. Particulars: in vivo.
Data set [5] has as its system Rattus norvegicus. Briefly: Prodrug conversion in po dosed rat assessed as formation of N-(3-chloro-4-(trifluoromethoxy)benzyl)-3-fluoro-4-(N-thiazol-2-ylsulfamoyl)benzamide. Format: ADME, organism-based. Particulars: in vivo.
Data set [6] has as its system Cynomolgus monkey. Briefly: Toxicity in cynomolgus monkey assessed as change in heart rate at 30 mg/kg. Particulars: in vivo. Format: organism-based, Macaca fascicularis.
Data set [7] deals with Cynomolgus monkey. Briefly: Toxicity in cynomolgus monkey assessed as change in diastolic blood pressure at 30 mg/kg. Format: organism-based, Macaca fascicularis. The conditions noted are these: in vivo.
Data set [8] concerns Rattus norvegicus. Briefly: Antipain activity in tibial nerve transection surgery model of rat assessed as reduction of heat evoked activity at 3 to 10 mg/kg administered as iv bolus dose measured every 15 mins for 30 mins. The class given is functional, organism-based. An outline of the steps: as §1
Data set [9] has as its system Rattus norvegicus. Put plainly: Antipain activity in tibial nerve transection surgery model of rat assessed as reduction of mechanical punctate stimuli evoked activity at 3 to 10 mg/kg administered as iv bolus dose measured every 15 mins for 30 mins. The class given is functional, organism-based. In short, it runs like this:
as §1

Data set [10] concerns Rattus norvegicus. Put plainly: Antipain activity in tibial nerve transection surgery model of rat assessed as reduction of innocuous brush evoked activity at 3 to 10 mg/kg administered as iv bolus dose measured every 15 mins for 30 mins. The class given is functional, organism-based. An outline of the steps:
as §1

For data set [11], the target named is CYP2C9 (Homo sapiens, UniProt P11712). Briefly: Inhibition of CYP2C9 (unknown origin) at 3 uM by high throughput assay relative to control. Format: ADME.
The nature of data set [12]: Clearance in rat liver microsomes. Format: ADME, microsome. The conditions noted are these: read-out: CLH.
A short description of data set [13]: Fraction unbound in rat plasma. The class given is ADME, cell-free.
For data set [14], the target named is Sodium channel protein type 2 subunit alpha (Homo sapiens, UniProt Q99250). Briefly: Inhibition of human NaV1.2.
Data set [15] addresses CYP3A4 (Homo sapiens, UniProt P08684). Briefly: Inhibition of CYP3A4 (unknown origin) at 3 uM by high throughput assay relative to control. Format: ADME.
Data set [16] is described as follows: Clearance in cynomolgus monkey liver microsomes. Format: ADME, Macaca fascicularis, microsome. Particulars: read-out: CLH.
Data set [17] in a line: Dissociation constant, pKa of compound. The class given is physicochemical.
Data set [18] is described as follows: Oral bioavailability in rat. The class given is ADME, organism-based. Particulars: in vivo.
The nature of data set [19]: Aqueous solubility of compound. Format: physicochemical. The conditions noted are these: buffer.
For data set [20], the system named is MDR1. Briefly: Efflux ratio of permeability across basolateral to apical over apical to basolateral side in RRCK cells expressing MDR1. The class given is ADME, cell-based, Canis lupus familiaris, MDCKII-LE. Particulars: dog, MDCK-MDR1.
For data set [21], the target named is Sodium channel protein type 10 subunit alpha (Homo sapiens, UniProt Q9Y5Y9). Briefly: Inhibition of human NaV1.8.
The nature of data set [22]: Elimination half life in rat. Format: ADME, organism-based. The conditions noted are these: in vivo, read-out: beta t1/2 (converted).
A short description of data set [23]: Lipophilicity, log D of the compound. The class given is physicochemical. Particulars: octanol/water.
In data set [24] the target is Sodium channel protein type 9 subunit alpha (Homo sapiens, UniProt Q15858). Put plainly: Inhibition of human NaV1.7.
Data set [25] addresses T1, Sodium channel protein type 3 subunit alpha (Homo sapiens, UniProt Q9NY46). Put plainly: Inhibition of human NaV1.3 expressed in HEK cells by electrophysiological method. Format: cell-based.
For data set [26], the target named is Sodium channel protein type 1 subunit alpha (Homo sapiens, UniProt P35498). Briefly: Inhibition of human NaV1.1.
Data set [27] addresses Voltage-gated inwardly rectifying potassium channel KCNH2 (Homo sapiens, UniProt Q12809). Briefly: Inhibition of human ERG.
Data set [28] is described as follows: Clearance in dog liver microsomes. Format: ADME, Canis lupus familiaris, microsome. Particulars: read-out: CLH. A general note: Microsomes from liver hold many membrane-bound enzymes, among them those of drug oxidation.
The nature of data set [29]: Clearance in human liver microsomes. The class given is ADME, microsome. The conditions noted are these: read-out: CLH.
Data set [30] is described as follows: Clearance in rat. Particulars: in vivo. The class given is ADME, organism-based.
Data set [31] is described as follows: Volume of distribution in rat. The class given is ADME, organism-based. The conditions noted are these: in vivo.
Data set [32] addresses T1, Sodium channel protein type 3 subunit alpha. Put plainly: Inhibition of NaV1.3 (unknown origin) expressed in HEK293 cells by CC2-DMPE/DiSBAC2(3) dye-based FRET assay. The class given is cell-based.

T1 sequence (Q9NY46 whole entry): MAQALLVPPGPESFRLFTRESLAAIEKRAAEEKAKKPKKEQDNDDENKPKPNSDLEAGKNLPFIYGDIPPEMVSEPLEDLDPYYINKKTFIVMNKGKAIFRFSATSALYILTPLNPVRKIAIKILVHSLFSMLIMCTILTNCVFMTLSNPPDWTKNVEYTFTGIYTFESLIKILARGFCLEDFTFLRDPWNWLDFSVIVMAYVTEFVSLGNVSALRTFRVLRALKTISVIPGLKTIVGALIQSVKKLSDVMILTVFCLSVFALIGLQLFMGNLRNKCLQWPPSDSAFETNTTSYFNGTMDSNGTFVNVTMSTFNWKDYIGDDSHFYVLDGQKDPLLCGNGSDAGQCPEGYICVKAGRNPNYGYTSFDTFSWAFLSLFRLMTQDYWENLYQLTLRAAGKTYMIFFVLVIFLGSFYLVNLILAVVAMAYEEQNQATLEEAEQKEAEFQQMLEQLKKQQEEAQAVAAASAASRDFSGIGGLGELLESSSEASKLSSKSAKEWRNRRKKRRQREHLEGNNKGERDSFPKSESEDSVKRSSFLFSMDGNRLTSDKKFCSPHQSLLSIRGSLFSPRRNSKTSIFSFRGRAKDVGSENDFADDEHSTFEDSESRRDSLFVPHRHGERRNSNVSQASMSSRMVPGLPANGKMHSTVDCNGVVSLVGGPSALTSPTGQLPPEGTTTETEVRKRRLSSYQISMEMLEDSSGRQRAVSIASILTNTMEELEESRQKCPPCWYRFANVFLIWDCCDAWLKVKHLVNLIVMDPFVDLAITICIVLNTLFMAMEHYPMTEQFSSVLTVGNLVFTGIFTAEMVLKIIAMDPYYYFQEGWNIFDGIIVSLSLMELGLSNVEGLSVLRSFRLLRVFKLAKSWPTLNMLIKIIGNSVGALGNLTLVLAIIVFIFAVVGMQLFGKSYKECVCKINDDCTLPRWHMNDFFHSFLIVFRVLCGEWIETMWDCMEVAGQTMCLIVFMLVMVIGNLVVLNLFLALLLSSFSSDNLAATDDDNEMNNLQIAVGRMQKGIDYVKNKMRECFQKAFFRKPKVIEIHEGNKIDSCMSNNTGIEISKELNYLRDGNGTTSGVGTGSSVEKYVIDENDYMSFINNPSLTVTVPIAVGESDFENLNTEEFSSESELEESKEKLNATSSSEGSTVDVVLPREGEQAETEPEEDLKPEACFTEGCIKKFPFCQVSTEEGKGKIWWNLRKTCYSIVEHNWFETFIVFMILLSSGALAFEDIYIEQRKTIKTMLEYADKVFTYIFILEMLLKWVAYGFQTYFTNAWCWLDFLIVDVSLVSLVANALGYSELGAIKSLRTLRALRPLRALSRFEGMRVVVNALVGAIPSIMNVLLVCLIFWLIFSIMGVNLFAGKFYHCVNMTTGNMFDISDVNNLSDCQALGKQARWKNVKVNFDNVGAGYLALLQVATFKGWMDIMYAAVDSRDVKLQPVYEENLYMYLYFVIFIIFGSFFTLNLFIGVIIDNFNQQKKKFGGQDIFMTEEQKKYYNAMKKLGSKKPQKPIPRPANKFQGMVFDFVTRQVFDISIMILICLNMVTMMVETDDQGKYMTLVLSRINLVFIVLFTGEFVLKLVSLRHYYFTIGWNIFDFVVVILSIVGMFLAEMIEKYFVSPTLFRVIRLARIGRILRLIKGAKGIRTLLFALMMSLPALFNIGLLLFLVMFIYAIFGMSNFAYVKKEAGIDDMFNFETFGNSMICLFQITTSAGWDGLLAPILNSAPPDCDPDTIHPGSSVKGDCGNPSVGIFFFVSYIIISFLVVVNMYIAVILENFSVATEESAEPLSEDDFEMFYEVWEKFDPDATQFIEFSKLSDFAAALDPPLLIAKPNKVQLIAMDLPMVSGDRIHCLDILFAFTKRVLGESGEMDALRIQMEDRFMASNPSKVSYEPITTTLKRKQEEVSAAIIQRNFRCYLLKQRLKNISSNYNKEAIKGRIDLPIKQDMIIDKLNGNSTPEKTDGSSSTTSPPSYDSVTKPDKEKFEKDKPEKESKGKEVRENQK
Chain of CYP2C9 (P11712 whole entry): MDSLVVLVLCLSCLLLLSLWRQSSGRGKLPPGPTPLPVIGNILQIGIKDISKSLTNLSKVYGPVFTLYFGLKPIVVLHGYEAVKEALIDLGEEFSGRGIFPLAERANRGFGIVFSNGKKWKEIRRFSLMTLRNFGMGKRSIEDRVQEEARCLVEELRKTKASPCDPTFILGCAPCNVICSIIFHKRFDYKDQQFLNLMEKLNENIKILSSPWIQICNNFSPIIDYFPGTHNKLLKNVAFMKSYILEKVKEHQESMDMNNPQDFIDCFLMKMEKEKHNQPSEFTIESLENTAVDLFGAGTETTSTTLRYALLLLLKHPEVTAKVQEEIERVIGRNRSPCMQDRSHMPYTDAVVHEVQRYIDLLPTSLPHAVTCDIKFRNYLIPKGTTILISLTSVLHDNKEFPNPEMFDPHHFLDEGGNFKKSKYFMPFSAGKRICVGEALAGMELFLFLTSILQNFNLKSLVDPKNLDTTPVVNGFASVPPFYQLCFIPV
Chain of Sodium channel protein type 9 subunit alpha (Q15858 whole entry): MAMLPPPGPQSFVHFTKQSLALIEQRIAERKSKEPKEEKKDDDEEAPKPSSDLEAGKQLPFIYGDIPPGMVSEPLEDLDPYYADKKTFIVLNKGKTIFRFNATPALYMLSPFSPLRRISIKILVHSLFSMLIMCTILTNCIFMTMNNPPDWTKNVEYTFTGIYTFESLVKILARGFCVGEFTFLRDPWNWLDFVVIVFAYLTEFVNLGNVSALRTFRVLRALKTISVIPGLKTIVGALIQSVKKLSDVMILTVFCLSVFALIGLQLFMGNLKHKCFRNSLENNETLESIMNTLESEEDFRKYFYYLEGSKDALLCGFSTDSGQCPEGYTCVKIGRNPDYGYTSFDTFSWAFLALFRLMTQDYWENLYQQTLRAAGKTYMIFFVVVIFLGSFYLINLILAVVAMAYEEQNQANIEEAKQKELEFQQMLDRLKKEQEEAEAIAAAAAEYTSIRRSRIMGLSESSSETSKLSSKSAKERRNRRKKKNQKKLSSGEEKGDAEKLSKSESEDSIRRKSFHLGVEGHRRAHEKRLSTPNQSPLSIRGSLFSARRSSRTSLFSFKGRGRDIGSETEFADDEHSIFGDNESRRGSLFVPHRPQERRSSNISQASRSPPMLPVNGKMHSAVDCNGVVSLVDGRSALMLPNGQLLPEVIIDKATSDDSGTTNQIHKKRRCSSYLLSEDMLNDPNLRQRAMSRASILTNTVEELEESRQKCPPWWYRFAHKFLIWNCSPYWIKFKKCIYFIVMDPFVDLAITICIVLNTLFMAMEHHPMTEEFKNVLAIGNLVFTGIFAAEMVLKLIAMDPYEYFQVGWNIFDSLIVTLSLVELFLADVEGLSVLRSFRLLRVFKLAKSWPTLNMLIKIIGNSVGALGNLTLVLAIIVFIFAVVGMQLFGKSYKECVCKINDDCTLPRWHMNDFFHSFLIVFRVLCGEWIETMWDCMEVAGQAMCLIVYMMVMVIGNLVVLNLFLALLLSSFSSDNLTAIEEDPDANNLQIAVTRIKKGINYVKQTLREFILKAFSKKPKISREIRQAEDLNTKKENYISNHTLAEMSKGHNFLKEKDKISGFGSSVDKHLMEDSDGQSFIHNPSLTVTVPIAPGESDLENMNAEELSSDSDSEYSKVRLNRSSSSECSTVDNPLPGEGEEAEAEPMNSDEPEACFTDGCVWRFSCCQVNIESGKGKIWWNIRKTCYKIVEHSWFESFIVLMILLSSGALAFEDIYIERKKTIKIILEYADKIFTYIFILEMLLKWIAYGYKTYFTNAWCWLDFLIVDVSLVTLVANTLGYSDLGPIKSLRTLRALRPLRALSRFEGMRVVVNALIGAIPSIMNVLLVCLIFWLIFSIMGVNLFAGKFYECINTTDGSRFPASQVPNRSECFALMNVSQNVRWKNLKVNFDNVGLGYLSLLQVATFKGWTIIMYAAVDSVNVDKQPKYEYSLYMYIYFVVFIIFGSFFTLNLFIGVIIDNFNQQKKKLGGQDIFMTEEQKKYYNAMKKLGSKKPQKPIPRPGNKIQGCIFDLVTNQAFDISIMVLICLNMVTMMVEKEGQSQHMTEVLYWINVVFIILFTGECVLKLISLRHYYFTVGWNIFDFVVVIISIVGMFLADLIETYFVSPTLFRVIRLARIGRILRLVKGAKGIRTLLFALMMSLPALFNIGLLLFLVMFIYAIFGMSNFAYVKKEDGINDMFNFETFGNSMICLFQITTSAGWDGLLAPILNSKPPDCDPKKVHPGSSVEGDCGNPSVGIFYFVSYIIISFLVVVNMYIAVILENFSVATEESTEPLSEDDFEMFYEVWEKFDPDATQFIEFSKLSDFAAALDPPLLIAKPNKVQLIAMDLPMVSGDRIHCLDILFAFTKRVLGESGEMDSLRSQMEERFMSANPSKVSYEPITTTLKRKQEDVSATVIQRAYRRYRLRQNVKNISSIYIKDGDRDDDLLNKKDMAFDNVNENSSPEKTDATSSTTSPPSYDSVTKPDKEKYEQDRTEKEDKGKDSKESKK
Chain of CYP3A4 (P08684 whole entry): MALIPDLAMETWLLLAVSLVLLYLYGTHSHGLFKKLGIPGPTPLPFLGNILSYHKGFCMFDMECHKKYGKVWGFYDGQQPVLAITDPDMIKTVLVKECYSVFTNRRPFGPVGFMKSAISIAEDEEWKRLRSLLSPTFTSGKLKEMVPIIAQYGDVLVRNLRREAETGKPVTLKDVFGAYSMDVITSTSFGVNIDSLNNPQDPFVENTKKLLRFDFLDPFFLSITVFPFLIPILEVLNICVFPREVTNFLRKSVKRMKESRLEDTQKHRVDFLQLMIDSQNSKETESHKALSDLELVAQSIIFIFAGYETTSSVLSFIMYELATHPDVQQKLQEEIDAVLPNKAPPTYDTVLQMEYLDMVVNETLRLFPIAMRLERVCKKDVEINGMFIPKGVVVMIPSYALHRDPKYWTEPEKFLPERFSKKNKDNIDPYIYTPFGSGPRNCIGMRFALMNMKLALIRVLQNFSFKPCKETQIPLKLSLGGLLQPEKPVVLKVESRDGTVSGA

With `O=C(NCc1ccc(OC(F)(F)F)c(Cl)c1)c1ccc(S(=O)(=O)/N=c2\sccn2COP(=O)(O)O)c(F)c1`, the Activity entry in data set [1], in data set [3], in [4], in data set [6] and in [7] was “Non-Toxic” each time. For the same compound, the outcome in data set [2] was Active. The Drug metabolism result in data set [5] is “Metabolite_Detected”. Moreover, the outcome in data set [8], in data set [9] and in data set [10] was inactive.

For orientation: inhibition means the share of the control response that was lost under treatment. Broadly, the fraction unbound is the share of the substance not bound to proteins or other matrix. The IC50 is the concentration needed to halve the response being measured. What is called pKa is the pH at which an ionisable group is half protonated. As a reminder, the bioavailability is dose-corrected exposure relative to a reference, in per cent. Broadly, the solubility is how much of the substance goes into solution per volume. One may read the efflux ratio as a quotient of directional permeabilities that is used to spot active efflux. For orientation: logD means the decadic logarithm of the distribution of all forms, ionised or not, between an organic phase and buffer at a given pH. The clearance is the rate of elimination divided by the concentration. By Vd is commonly meant the apparent volume that relates the amount in the body to the concentration in plasma or blood. Take `O=S(=O)(Nc1ncns1)c1ccc(OCc2ccc(OC(F)(F)F)c(Cl)c2)cc1`: the inhibition at 3 µM in [11] came out at 85%; in [15], 75%. In addition, the microsomal CLint in [12] is less than 14 µL/min/mg; in [16], less than 32 µL/min/mg; in [28], less than 18 µL/min/mg; in data set [29], 15 µL/min/mg. The same compound gave an unbound share (fraction unbound) in [13] of 0.00024. Further, the IC50 is 2760 nM in data set [14]; 15100 nM in data set [21]; 5100 nM in data set [24]; 22 nM in [25]; 455 nM in [26]; greater than 10000 nM in data set [27]. In [17], this compound had a pKa of 4.1. The bioavailability in data set [18] was 73%. The compound further came in with a solubility in [19] of 99 µM (≈ 46.1 µg/mL). In addition, the efflux ratio in data set [20] amounted to 1. For the same compound, the half-life in [22] is 7 h. This compound also gave a logD in data set [23] of 2.65. The same compound returned a clearance in data set [30] of 2 mL/min/kg. For the same compound, the Vd in data set [31] worked out at 1 L/kg.

Compound `O=C1[C@@H](N2CC[C@H](c3cc(Cl)cc(Cl)c3)C2)CCN1c1ccc(S(=O)(=O)Nc2nccs2)cc1` displayed an IC50 in [32] of less than 2000 nM.
